Assay results reported in ChEMBL document CHEMBL2311311, “Synthesis and in vitro activity of 1,2,4-triazole-ciprofloxacin hybrids against drug-susceptible and drug-resistant bacteria” (Eur J Med Chem, 2013).
Converted amounts (≈) assume the structure as drawn.

Assays:
Type in all cases: functional
[1] = system: Staphylococcus epidermidis; test: Antimicrobial activity against Staphylococcus epidermidis ATCC 12228 by broth microdilution method
Procedure, shortened: (§1)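 Inocula were saline (0.85% NaCl) suspensions at 0.5 McFarland (150 × 10⁶ CFU/mL). Compounds were first screened by agar dilution on Mueller-Hinton agar, and active ones then went to broth microdilution. MIC is the lowest concentration inhibiting growth. The negative control was medium containing DMSO at the final concentration, without compound.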

Proteus mirabilis = test: Antimicrobial activity against Proteus mirabilis ATCC 12453 by broth microdilution method; procedure, shortened: as §1
Staphylococcus aureus [2] = test: Antimicrobial activity against Staphylococcus aureus ATCC 25923 by broth microdilution method; procedure, shortened: as §1
Staphylococcus aureus [3] = test: Antimicrobial activity against methicillin-resistant Staphylococcus aureus 14001 by broth microdilution method
Procedure, shortened: (§2)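 Inoculum in sterile saline (0.85% NaCl), adjusted to 0.5 McFarland (150 × 10⁶ CFU/mL). Compounds first screened by agar dilution on Mueller-Hinton agar, then titrated by broth microdilution. Medium with DMSO at the final concentration and no compound served as negative control. MIC is the lowest concentration inhibiting growth. MBC is the lowest concentration giving >99.9% reduction in CFU of the initial inoculum.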

Micrococcus luteus = test: Antimicrobial activity against Micrococcus luteus ATCC 10240 by broth microdilution method; procedure, shortened: as §1
Bacillus cereus = test: Antimicrobial activity against Bacillus cereus ATCC 10876 by broth microdilution method; procedure, shortened: as §1
Bacillus subtilis = test: Antimicrobial activity against Bacillus subtilis ATCC 6633 by broth microdilution method; procedure, shortened: as §1
Staphylococcus aureus [4] = test: Ratio of MBC to MIC for methicillin-resistant Staphylococcus aureus 14001 by broth microdilution method; procedure, shortened: as §2
Escherichia coli = test: Antimicrobial activity against Escherichia coli ATCC 25922 by broth microdilution method; procedure, shortened: as §1
Pseudomonas aeruginosa = test: Antimicrobial activity against Pseudomonas aeruginosa ATCC 9027 by broth microdilution method; procedure, shortened: as §1

Row | Compound | MIC [1] [µM] | MIC (Proteus mirabilis) [µM] | MIC (Staphylococcus aureus [2]) [µM] | MBC (Staphylococcus aureus [3]) [µM] | MIC (Staphylococcus aureus [3]) [µM] | MIC (Micrococcus luteus) [µM] | MIC (Bacillus cereus) [µM] | MIC (Bacillus subtilis) [µM] | Ratio (Staphylococcus aureus [4]) | MIC (Escherichia coli) [µM] | MIC (Pseudomonas aeruginosa) [µM]
1 | COc1ccc(-n2c(-c3cccc(Cl)c3)nn(CN3CCN(c4cc5c(cc4F)c(=O)c(C(=O)O)cn5C4CC4)CC3)c2=S)cc1 | 1.48 (≈ 0.979 µg/mL) | 0.023 (≈ 0.0152 µg/mL) | 1.48 (≈ 0.979 µg/mL) | 0.74 (≈ 0.489 µg/mL) | 0.74 (≈ 0.489 µg/mL) | 2.95 (≈ 1.95 µg/mL) | 0.36 (≈ 0.238 µg/mL) | 0.09 (≈ 0.0595 µg/mL) | 1 | 0.023 (≈ 0.0152 µg/mL) | 0.36 (≈ 0.238 µg/mL)
2 | O=C(O)c1cn(C2CC2)c2cc(N3CCN(Cn4nc(-c5cccc(Cl)c5)n(-c5ccc(Br)cc5)c4=S)CC3)c(F)cc2c1=O | 5.51 (≈ 3.91 µg/mL) | 0.17 (≈ 0.121 µg/mL) | 5.51 (≈ 3.91 µg/mL) | 5.51 (≈ 3.91 µg/mL) | 2.76 (≈ 1.96 µg/mL) | 10.1 (≈ 7.17 µg/mL) | 1.38 (≈ 0.98 µg/mL) | 0.34 (≈ 0.241 µg/mL) | 2 | 0.084 (≈ 0.0596 µg/mL) | 1.38 (≈ 0.98 µg/mL)
3 | O=C(O)c1cn(C2CC2)c2cc(N3CCN(Cn4nc(-c5cccc(Cl)c5)n(-c5cccc(I)c5)c4=S)CC3)c(F)cc2c1=O | 1.29 (≈ 0.977 µg/mL) | 0.04 (≈ 0.0303 µg/mL) | 1.29 (≈ 0.977 µg/mL) | 5.16 (≈ 3.91 µg/mL) | 0.64 (≈ 0.484 µg/mL) | 2.58 (≈ 1.95 µg/mL) | 0.16 (≈ 0.121 µg/mL) | 0.04 (≈ 0.0303 µg/mL) | 8 | 0.02 (≈ 0.0151 µg/mL) | 0.16 (≈ 0.121 µg/mL)
4 | O=C(O)c1cn(C2CC2)c2cc(N3CCN(Cn4nc(-c5cccc(Cl)c5)n(-c5ccc(I)cc5)c4=S)CC3)c(F)cc2c1=O | 5.16 (≈ 3.91 µg/mL) | 0.16 (≈ 0.121 µg/mL) | 5.16 (≈ 3.91 µg/mL) | 5.16 (≈ 3.91 µg/mL) | 2.58 (≈ 1.95 µg/mL) | 10.3 (≈ 7.8 µg/mL) | 1.29 (≈ 0.977 µg/mL) | 0.32 (≈ 0.242 µg/mL) | 2 | 0.08 (≈ 0.0606 µg/mL) | 1.29 (≈ 0.977 µg/mL)
5 | O=C(O)c1cn(C2CC2)c2cc(N3CCN(Cn4nc(-c5cccc(Cl)c5)n(-c5ccc(F)cc5F)c4=S)CC3)c(F)cc2c1=O | 0.73 (≈ 0.487 µg/mL) | 0.022 (≈ 0.0147 µg/mL) | 0.73 (≈ 0.487 µg/mL) | 0.73 (≈ 0.487 µg/mL) | 0.73 (≈ 0.487 µg/mL) | 2.92 (≈ 1.95 µg/mL) | 0.18 (≈ 0.12 µg/mL) | 0.09 (≈ 0.06 µg/mL) | 1 | 0.022 (≈ 0.0147 µg/mL) | 0.36 (≈ 0.24 µg/mL)
6 | O=C(O)c1cn(C2CC2)c2cc(N3CCN(Cn4nc(-c5cccc(Cl)c5)n(-c5ccc(Cl)cc5Cl)c4=S)CC3)c(F)cc2c1=O | 0.7 (≈ 0.49 µg/mL) | 0.043 (≈ 0.0301 µg/mL) | 1.4 (≈ 0.98 µg/mL) | 44.6 (≈ 31.2 µg/mL) | 0.7 (≈ 0.49 µg/mL) | 2.78 (≈ 1.95 µg/mL) | 0.17 (≈ 0.119 µg/mL) | 0.043 (≈ 0.0301 µg/mL) | 64 | 0.043 (≈ 0.0301 µg/mL) | 0.17 (≈ 0.119 µg/mL)
7 | O=C(O)c1cn(C2CC2)c2cc(N3CCN(Cn4nc(-c5cccc(Cl)c5)n(-c5cc(Cl)cc(Cl)c5)c4=S)CC3)c(F)cc2c1=O | 22.3 (≈ 15.6 µg/mL) | 0.7 (≈ 0.49 µg/mL) | 22.3 (≈ 15.6 µg/mL) | 44.6 (≈ 31.2 µg/mL) | 22.3 (≈ 15.6 µg/mL) | 44.6 (≈ 31.2 µg/mL) | 5.58 (≈ 3.91 µg/mL) | 1.4 (≈ 0.98 µg/mL) | 2 | 0.7 (≈ 0.49 µg/mL) | 11.2 (≈ 7.81 µg/mL)
8 | Cn1c(-c2cccc(Cl)c2)nn(CN2CCN(c3cc4c(cc3F)c(=O)c(C(=O)O)cn4C3CC3)CC2)c1=S | 0.86 (≈ 0.489 µg/mL) | 0.053 (≈ 0.0302 µg/mL) | 0.86 (≈ 0.489 µg/mL) | 0.86 (≈ 0.489 µg/mL) | 0.42 (≈ 0.239 µg/mL) | 1.72 (≈ 0.979 µg/mL) | 0.21 (≈ 0.12 µg/mL) | 0.053 (≈ 0.0302 µg/mL) | 2 | 0.053 (≈ 0.0302 µg/mL) | 0.1 (≈ 0.0569 µg/mL)
9 | O=C(O)c1cn(C2CC2)c2cc(N3CCNCC3)c(F)cc2c1=O [CIPROFLOXACIN] | 1.48 (≈ 0.49 µg/mL) | 0.045 (≈ 0.0149 µg/mL) | 2.96 (≈ 0.981 µg/mL) | 5.92 (≈ 1.96 µg/mL) | 1.48 (≈ 0.49 µg/mL) | 5.88 (≈ 1.95 µg/mL) | 0.36 (≈ 0.119 µg/mL) | 0.09 (≈ 0.0298 µg/mL) | 4 | 0.024 (≈ 0.00795 µg/mL) | 0.72 (≈ 0.239 µg/mL)
10 | CN[C@H](CC(C)C)C(=O)N[C@H]1C(=O)N[C@@H](CC(N)=O)C(=O)N[C@H]2C(=O)N[C@H]3C(=O)N[C@H](C(=O)N[C@H](C(=O)O)c4cc(O)cc(O)c4-c4cc3ccc4O)[C@H](O)c3ccc(c(Cl)c3)Oc3cc2cc(c3O[C@@H]2O[C@H](CO)[C@@H](O)[C@H](O)[C@H]2O[C@H]2C[C@](C)(N)[C@H](O)[C@H](C)O2)Oc2ccc(cc2Cl)[C@H]1O [VANCOMYCIN] | – | – | – | 2.7 (≈ 3.91 µg/mL) | 0.68 (≈ 0.986 µg/mL) | – | – | – | – | – | –
